ChEMBL document CHEMBL4513216, “Probing the Open Global Health Chemical Diversity Library for Multistage-Active Starting Points for Next-Generation Antimalarials” (ACS Infect Dis, 2020)

Assay: Toxicity liver stage against HepG2, at 10uM
Format: cell-based
Parameters: test concentration 10 uM, cell line HepG2-A16-CD81EGFP
Conditions: human, HepG2-A16-CD81EGFP cells; read-out: INHIBITION
Method in brief: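 Uninfected HepG2-A16-CD81EGFP cells, 3 × 10^3 per well, 1536-well, plated on prespotted compound at 10 μM final, parasite-free screening media added to match infected plates; puromycin 10 μM positive, DMSO 0.5% negative; run in parallel with 48 h PbLuc assay at 37 °C, 5% CO2; viability by CellTiter-Glo luminescence, normalized to controls.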

Compound | cytotoxicity at 10 µM [%]
COc1ccnc(NC2CCN(CC(=O)Nc3ccccc3)CC2)n1 | -11
CC(=O)N1CCC(N[C@@H]2CO[C@H](CNC(=O)c3cccs3)[C@H]2O)CC1 | 1.96
COCCCNc1c(-c2ccc(Cl)cc2)c(=O)c1=O | 39.2
O=C(NC1CCN(c2ccc(-c3ccccc3F)nn2)C1)C1CCC1 (stereo unspecified) | 26
CN1CCN(c2cc(NC(=O)Cn3ccc4ccccc43)ncn2)CC1 | -0.973
O=C(COc1ccc(Cl)cc1Cl)N1CCCSCC1CN1CCOCC1 (stereo unspecified) | 4.09
CCS(=O)(=O)N1C[C@H]2CN(c3cnn(C)c3)C(=O)[C@H]2C1 | -1.19
CN(C)C(=O)N[C@@H]1CN(S(C)(=O)=O)[C@@H]2CCCO[C@@H]21 | 2.62
Cc1nnc([C@@H]2CC[C@@H]3[C@@H](CCN3C3CCOCC3)O2)o1 | 8.58
CC1c2ncc(Cn3cncn3)n2CCN1C(=O)c1ccccn1 (stereo unspecified) | -0.785
CCOCC1CN(C(=O)C2CCOCC2)Cc2cnn(C)c21 (stereo unspecified) | -1.05
Cc1ncnc2c1CCN(C(=O)c1ccnnc1)CC2 | 9.9
CN1CCc2c(C#N)c(NCCc3ccccc3)n3cnnc3c2C1 | 12.4
Nc1cc(-c2c[nH]nc2C2CCCCN2C(=O)C2CCCC2)ccn1 (stereo unspecified) | 12
Cc1cc(-c2cnn(CCNC(=O)Cc3ccccn3)c2C2CC2)on1 | 2.8
CCc1cc(C(=O)N2CCCC(Cc3ccc(NC)nn3)C2)on1 (stereo unspecified) | -14.1
CC1CCCN(Cc2c(C3CCOCC3)[nH]c3ncccc23)C1 (stereo unspecified) | -2.03
CN(C(=O)Nc1cccnc1)C1CCN(c2ccc(Cl)cc2)CC1 | -2.46
CS(=O)(=O)CCN1CCSCC1c1ccc(Cl)cc1 (stereo unspecified) | -24.3
CCOCC1CCN(C(=O)Nc2ccc(-c3csnn3)cc2)C1 (stereo unspecified) | 13.7
COc1ccc(Cl)cc1CS(=O)(=O)Cc1nc(C)no1 | -2.53
Cc1cc(NC(=O)NCCO)nn1-c1ccc(Cl)cc1Cl | -136
COc1ccc(CN2CCn3cccc3C2C)cc1F (stereo unspecified) | -2.63

Compound | cytotoxicity at 10 µM [%]
N#Cc1ccc(CNCCS(=O)(=O)N2CCc3ccccc32)cc1 | -4.11
CS(=O)(=O)NCC1CCCCN1C(=O)c1ccsc1 (stereo unspecified) | 0.555
CCc1nnc(C2Cc3ccccc3CN2Cc2nc(C3CC3)no2)o1 (stereo unspecified) | -8.03
CCc1ccc(C2CCCN2C(=O)NCC(=O)NCC(C)C)o1 (stereo unspecified) | 17.7
OCCOc1ccc(NCc2cccnc2)cn1 | 1.04
CCS(=O)(=O)NCCCNC1CSCCc2ccccc21 (stereo unspecified) | -3.66
COc1ccc(-n2cnnc2SCC(=O)N(C)C(C)C)cn1 | 16.7
COc1ccc(N2CCC(N(C)C(=O)C(C)SC)CC2)cc1 (stereo unspecified) | 1.69
Cc1ncsc1C(=O)NCCNc1cnccn1 | 0.00742
Cc1noc(C)c1CN(Cc1ccccc1)C(C)C | -9.74
CC(c1cccnc1)N1CCN(CCO)CC1 (stereo unspecified) | -3.21
c1cnn(CC2CCCN2c2ncnc3c2CCC3)c1 (stereo unspecified) | 41.2
O=C(CNc1ccc(OC2CCOC2)cc1)NCc1cccs1 (stereo unspecified) | 3.43
CC(C)(C#N)C(=O)Nc1nccn1Cc1ccc(Br)cc1 | -47.5
CN1CCOC(C(=O)Nc2ccc3[nH]nnc3c2)C1 (stereo unspecified) | 6.77
CN1CCOC(C(=O)Nc2ccc3c(c2)nc(C2CC2)n3C)C1 (stereo unspecified) | -5.5
CC1CN(C)CCN1C(=O)NCCCn1ccnc1 (stereo unspecified) | -45.5
CNC(=O)COc1ccc(CNc2c(Cl)cccc2C#N)cc1 | -55.9
COc1cccc(S(=O)(=O)CCN2CCC3(CC2)OCCO3)c1 | 4.62
CCN1CCCN(C(=O)c2cnc(OC(C)C)c(Cl)c2)CC1 | -14.4
CCOCC1c2c(ncn2C)CCN1C(=O)c1cscn1 (stereo unspecified) | -98.2
OCCN1CCC(F)(F)C2(CCN(c3cccnc3)C2)C1 (stereo unspecified) | -94.7
NC(=O)N1C[C@H](NC(=O)c2cscn2)[C@@H]2OCCC[C@@H]21 | -99

Compound | cytotoxicity at 10 µM [%]
O=S(=O)(c1ccccc1)N1CCC2(CCCN2Cc2ccccc2Cl)C1 (stereo unspecified) | -74.5
COCC1CN(Cc2ccccn2)Cc2nn(C)cc21 (stereo unspecified) | -87.5
COc1cccc(N2CCN(Cc3nccn3C(C)C)CC2=O)c1 | 1.85
COCCN(C)C[C@@H]1CN(C(=O)C(C)(C)c2ccccc2)C[C@@H]1CO | 16.7
Cc1cc(-c2nn(C)c(Cl)c2CN2CCN(C)C(C(=O)O)C2)no1 (stereo unspecified) | -0.0938
CN(Cc1cccnc1)CC1CC12CCCC2 (stereo unspecified) | -0.243
CN1[C@@H](c2ccccc2)[C@@H](C(=O)NCc2ccccn2)C[C@@]1(C)C(=O)O | -3.8
CCc1c(C(=O)N2CCN(C)[C@@H]3CS(=O)(=O)C[C@@H]32)[nH]c2ccccc12 | -6.08
CC(C)=CCCC(C)CN1CCC(n2cc(C(=O)NCCO)nn2)CC1 (stereo unspecified) | 0.232
O=C(CCC(F)(F)F)N1CCCC2(CCC(=O)N(CC3CC3)C2)C1 (stereo unspecified) | 7.4
CCC(C)Oc1ccc(CNCCNS(C)(=O)=O)cc1Cl (stereo unspecified) | -6.78
Nc1nc2c(c(N3CCCC(OCc4ccccn4)C3)n1)CCNCC2 (stereo unspecified) | -11.4
CN(C)c1nc2c(c(N3CCC(O)CC3)n1)CN(CC1CCOC1)CC2 (stereo unspecified) | -0.473
Cc1cc(NCCN2CCNC2=O)nc2cc3c(cc12)CCC3 | 2.97
O=C(c1ccc2occc2c1)N1CCC(C(=O)O)(n2cccn2)CC1 | -0.657
c1cn(CCc2c[nH]cn2)c(-c2cc(CN3CCCC3)cs2)n1 | -1.45
Cc1cc(CN2CCCn3nc(CCC(=O)O)cc3C2)ccc1F | 2.28
Cc1cc(CNC(=O)CC2CCN(C(C)C)CC2)n(C)n1 | -1.77
Cc1ccc(CN(Cc2ccccn2)C(=O)[C@H]2CC[C@@H](N)C2)s1 | -0.327
CCN(C)C(=O)c1ccc(N2CCC(Oc3cccc(F)c3)CC2)nc1 | -23.7
CCCc1nnc(N2CC[C@@](O)(C3CCOCC3)[C@H](C)C2)s1 | 8.26
CCC(C(=O)N(Cc1ccccc1OC)C1CC1)n1cccn1 (stereo unspecified) | -44
CN(Cc1nc(C2CC2)no1)C(=O)c1cccc(CC2CCNCC2)c1 | 2.74

Compound | cytotoxicity at 10 µM [%]
O=C(c1cccnc1)N1CCOC(CCCc2ccccc2)C1 (stereo unspecified) | 7.07
COc1cccc(-c2n[nH]cc2-c2nc(CC3CCN(C)CC3)no2)c1 | -9.98
CN(C)S(=O)(=O)c1csc(C(=O)N2CCC(C(N)=O)CC2)c1 | -46.5
CCN(CCO)C[C@@H]1CN(C(=O)c2ccc(C)s2)C[C@@H]1CO | 12.1
Cc1cccc(NCc2nn(C)c(=O)[nH]2)c1 | 2.6
Cc1nc2c(c(=O)n1C)CCN(Cc1cc3ccccc3[nH]1)CC2 | -8.42
CC(C)CNC(=O)c1ccc2c(=O)n(-c3ccccc3)cnc2c1 | -5.52
CN(C)C1CCCN(C(=O)c2ccc3sc4c(c3c2)CCNC4=O)CC1 (stereo unspecified) | -8.58
CCC(C(=O)NCc1csc(-c2ncccn2)n1)n1cccn1 (stereo unspecified) | -5.79
CNC(=O)[C@@H]1C[C@@H](N)CN1C1CCN(c2ccccc2F)CC1 | -53.3
O=C1CC2(CCN(CCO)CC2)CN1Cc1cc(F)cc(F)c1 | -15.7
Cn1cccc1CCC(=O)N1CCC2(CC1)c1ccccc1CC2O (stereo unspecified) | -8.57
COc1cnc(C2(O)CCN(C(=O)c3cccnc3)CC2)c(OC)n1 | 0.41
Cc1cc(-c2cnn(CCNC(=O)C3CC3)c2C2CC2)on1 | 11.7
COc1ccc(CNC(C)Cn2cccn2)cc1F (stereo unspecified) | -0.544
CN1CCN(C2CCN(Cc3nc(-c4ccoc4)no3)CC2)C1=O | -2.83
CCc1noc(CN(C)CC(c2cccs2)N2CCOCC2)n1 (stereo unspecified) | -4.56
CN1C(=O)CN(C(=O)c2ccc(=O)n(C)c2)c2ccccc21 | -6.67
Cc1csc(N2CCN(C(=O)C(C)n3cncn3)CC2)n1 (stereo unspecified) | 0.652
CCc1nnc2n1CCN(CC(=O)N1CCc3ccccc3C1)C2 | -7.83
CC(C)Sc1ncccc1C(=O)NCc1ccc(O)cc1 | -3.29
CCn1cnnc1C1CCN(C(=O)CCCOc2ccccc2)CC1 | 0.927
CC(OCC1CC1)C(=O)N1CCCN(Cc2cnn(C)c2)CC1 (stereo unspecified) | 2.55

Compound | cytotoxicity at 10 µM [%]
Cc1noc(C2CCCN(C(=O)c3ccc(Br)o3)C2)n1 (stereo unspecified) | 1.73
Cc1cccc(Nc2cc(C)nc(C3CCN(C(C)C)C3)n2)n1 (stereo unspecified) | 9.93
O=C(CN(C1=NCCCCC1)c1ccc(Cl)cc1)c1ccccc1 | 12.2
CCCN1CC[C@@H]2OC[C@H](C(=O)Nc3cccnc3)C[C@@H]2C1 | 5.7
COCCN1CCN(C(=O)NC2CC2)Cc2ccc(C)nc21 | 3.51
O=C(c1ccc2[nH]ccc2c1)N1CC[C@@H]2CN(CC3CC3)CCO[C@@H]2C1 | -108
Cc1ccc(N2CC3(COCCN(Cc4ccccn4)C3)OCC2=O)s1 (stereo unspecified) | -3.49
c1cncc(COC2COC3(CCN(c4cnccn4)CC3)C2)c1 (stereo unspecified) | 1.89
O=C(c1cnccn1)N1CCN2C[C@H](OCc3ccccc3F)C[C@H]2C1 | -2.16
CCN1C(=O)CCC12CCCN(Cc1nccs1)CC2 (stereo unspecified) | -0.413
COc1cc(CNCc2ccnc(N3CCCC3)c2)cc(OC)c1 | 8.8
CC(C)Oc1ncnc2c1CCN(Cc1ccc(F)cc1)CC2 | 5.68
Cc1cc(CNCC2Cn3nnc(C)c3CO2)oc1C (stereo unspecified) | 6.65
CS(=O)(=O)N1CCCCC12CCCN(Cc1nccs1)C2 (stereo unspecified) | 9.94
CC(C)CCN1Cc2c(C(=O)N3CCCC3)nn(C)c2C1 | -0.173
CC(C)Nc1nc2c(c(NC3CC3)n1)CCN(Cc1nccn1C)CC2 | 0.325
Fc1cnc(N2CCC3(CC2)CN(Cc2cccs2)CCO3)nc1 | 12.4
Cc1cc(C)cc(NC(=O)Nc2c(O)c3ccccc3oc2=O)c1 | 9.24
CN(C)C(=O)CN1C[C@H]2CC[C@@H](C1)N(Cc1ccccc1OCCO)C2 | 8.79
